{"source": "ChEMBL document CHEMBL4371095", "about": "“Triazole-Based Inhibitors of the Wnt/β-Catenin Signaling Pathway Improve Glucose and Lipid Metabolisms in Diet-Induced Obese Mice” (J Med Chem, 2019)", "key": {"HEK293 [1]": {"test_system": "HEK293", "assay": "Growth inhibition of HEK293 cells harboring Wnt after 24 hrs by CellTiter-Fluor assay", "assay_type": "cell-based", "conditions": "human, hek293, 24 h", "how_it_was_run": "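HEK293 cells stably carrying the TOPFlash reporter were plated at 2000/well in DMEM with 10% FBS and incubated overnight. Compound was added with recombinant human Wnt-3a, then incubated 24 h at 37 °C. CellTiter-Fluor reagent was added and fluorescence read after 30 min at 37 °C.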"}, "HEK293 [2]": {"test_system": "HEK293", "assay": "Inhibition of Wnt3a activated Wnt/beta-catenin/Axin signaling (unknown origin) expressed in HEK293 cells assessed as degradation of beta-catenin by measuring decrease in beta-catenin protein expression at 1 to 10 uM after 2 hrs by Western blot method", "assay_type": "cell-based", "conditions": "Homo sapiens", "how_it_was_run": "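HEK293 cells stimulated with WNT3a were treated with compound for 2 h. Cells were lysed in 10 mM HEPES, 100 μM EDTA, 10 mM KCl, 0.5% NP40, protein was quantified by BCA, and β-catenin and Axin1 were resolved on 10% SDS-PAGE and immunoblotted.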"}, "HEK293 [3]": {"test_system": "HEK293", "assay": "Inhibition of Wnt/beta-catenin/Axin signaling (unknown origin) expressed in HEK293 cells assessed as decrease in CycD1 mRNA level after 48 hrs by qPCR analysis", "assay_type": "cell-based", "conditions": "Homo sapiens", "how_it_was_run": "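HEK293 cells were treated with compound for 48 h, harvested in TRIzol, and Wnt target gene mRNA was quantified by qPCR.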"}, "HEK293 [4]": {"test_system": "HEK293", "assay": "Inhibition of Wnt/beta-catenin signaling (unknown origin) expressed in GSK3beta knock down HEK293 cells harboring TCF/LEF-responsive luciferase assessed as luminescence at 20 nM measured after 24 hrs by luciferase reporter gene assay relative to control", "assay_type": "cell-based", "parameters": "scale not given: the % may be the effect or the level left", "conditions": "Homo sapiens", "how_it_was_run": "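HEK293 cells were transfected with siRNA against GSK3β, Axin or CK1α using RNAiMAX for 36 h. Cells were then treated with or without compound at 20 nM for 24 h, and TCF/LEF luciferase reporter activity was read.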"}, "[5]": {"assay": "Inhibition of Wnt/beta-catenin signaling (unknown origin) expressed in HEK293 cells harboring siRNA after 24 hrs by luciferase reporter gene assay", "assay_type": "cell-based", "conditions": "Homo sapiens, HEK293, 24 h"}, "Homo sapiens": {"organism": "Homo sapiens", "assay": "Ratio of IC50 for Wnt/beta-catenin signaling (unknown origin) expressed in HEK293 cells harboring GSK3B siRNA to IC50 for Wnt/beta-catenin signaling (unknown origin) expressed in HEK293 cells harboring siRNA", "assay_type": "cell-based"}, "Mus musculus [6]": {"organism": "Mus musculus", "assay": "Inhibition of Wnt/beta-catenin/Axin signaling in mouse hepatocytes assessed as decrease in PEPCK mRNA level at 5 uM by qPCR analysis", "assay_type": "cell-based", "how_it_was_run": "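Normal mouse hepatocytes were treated with 5 μM compound, and lipogenic and gluconeogenic gene mRNA was measured by qPCR; mean ± S.D. of triplicates.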"}, "[7]": {"assay": "Oral bioavailability in mouse at 10 mg/kg administered as single dose by LC-MS analysis", "assay_type": "ADME, organism-based", "conditions": "in vivo"}, "Mus musculus [8]": {"test_system": "Mus musculus", "assay": "Decrease in hepatic Glp1 mRNA level in high fat diet fed C57BL/6J mouse at 40 mg/kg, ip administered every 2 days for 11 weeks by qPCR analysis", "assay_type": "functional, organism-based", "how_it_was_run": "(§1)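 Male mice, 8 weeks old, fed a 45% kcal fat diet for 6 weeks, then dosed i.p. every 2 days in corn oil vehicle for 11 weeks. Liver mRNA of the indicated genes was quantified at sacrifice; mean ± SEM, n = 5 per group.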"}, "Mus musculus [9]": {"test_system": "Mus musculus", "assay": "Decrease in hepatic GCK mRNA level in high fat diet fed C57BL/6J mouse at 40 mg/kg, ip administered every 2 days for 11 weeks by qPCR analysis", "assay_type": "functional, organism-based", "how_it_was_run": "as §1"}, "Mus musculus [10]": {"test_system": "Mus musculus", "assay": "Decrease in hepatic SREBP1 mRNA level in high fat diet fed C57BL/6J mouse at 40 mg/kg, ip administered every 2 days for 11 weeks by qPCR analysis", "assay_type": "functional, organism-based", "how_it_was_run": "as §1"}, "Mus musculus [11]": {"test_system": "Mus musculus", "assay": "Decrease in hepatic ACC1 mRNA level in high fat diet fed C57BL/6J mouse at 40 mg/kg, ip administered every 2 days for 11 weeks by qPCR analysis", "assay_type": "functional, organism-based", "how_it_was_run": "as §1"}, "Mus musculus [12]": {"test_system": "Mus musculus", "assay": "Effect on hepatic ACAT2 mRNA level in normal chow diet fed C57BL/6J mouse at 40 mg/kg, ip administered every 2 days for 11 weeks by qPCR analysis", "assay_type": "ADME, organism-based", "conditions": "in vivo", "how_it_was_run": "(§2)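 Male mice, 8 weeks old, kept on normal chow throughout and dosed i.p. every 2 days in corn oil vehicle for 11 weeks. Body weight gain, liver/body weight ratio, and liver mRNA of the indicated genes were measured at sacrifice; mean ± SEM, n = 5 per group where stated.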"}, "Mus musculus [13]": {"test_system": "Mus musculus", "assay": "Effect on hepatic […] mRNA level in normal chow diet fed C57BL/6J mouse at 40 mg/kg, ip administered every 2 days for 11 weeks by qPCR analysis", "assay_type": "ADME, organism-based", "conditions": "in vivo", "how_it_was_run": "as §2"}, "Mus musculus [14]": {"test_system": "Mus musculus", "assay": "Effect on hepatic ACOT4 mRNA level in normal chow diet fed C57BL/6J mouse at 40 mg/kg, ip administered every 2 days for 11 weeks by qPCR analysis", "assay_type": "ADME, organism-based", "conditions": "in vivo", "how_it_was_run": "as §2"}, "Mus musculus [15]": {"test_system": "Mus musculus", "assay": "Decrease in body weight gain in high fat diet fed C57BL/6J mouse at 40 mg/kg, ip administered every 2 days for 11 weeks", "assay_type": "functional, organism-based", "how_it_was_run": "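Male mice, 8 weeks old, 24–27 g, given a 45% kcal fat diet for 6 weeks, then dosed i.p. every 2 days in corn oil vehicle with the diet continued. Sacrifice was about 24 h after the last dose. Liver was examined by H&E. Liver and serum triglyceride were measured by kit. Serum chemistry was included, and liver/body weight ratio was calculated.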"}, "[16]": {"assay": "Toxicity in high fat diet fed C57BL/6J mouse assessed as serum BUN level at 40 mg/kg, ip administered every 2 days for 11 weeks (reference value: 17.3 +/- 0.5 mg/dl)", "assay_type": "organism-based", "conditions": "in vivo"}, "[17]": {"assay": "Toxicity in normal chow diet fed C57BL/6J mouse assessed as serum LDH level at 40 mg/kg, ip administered every 2 days for 11 weeks (reference value: 324 +/- 63.5 U/L)", "assay_type": "organism-based", "conditions": "in vivo"}}, "note": "Activity calls are given as the source filed them. No cut-off for these calls is given here."}
{"smiles": "Cc1ccccc1-n1nnc(C(=O)Nc2ccc3ccccc3n2)c1C", "values": [{"measurement": "growth inhibition (GI)", "setting": "HEK293 [1]", "result": "Non-Toxic"}, {"measurement": "inhibition", "setting": "HEK293 [2]", "result": "Active"}, {"measurement": "inhibition", "setting": "HEK293 [3]", "result": "Active"}, {"measurement": "Activity", "setting": "HEK293 [4]", "result": 69, "unit": "%"}, {"measurement": "IC50", "setting": "[5]", "result": 20, "unit": "nM"}, {"measurement": "Ratio IC50", "setting": "Homo sapiens", "result": 1.7}, {"measurement": "inhibition", "setting": "Mus musculus [6]", "result": "Active"}, {"measurement": "bioavailability", "setting": "[7]", "result": 21, "unit": "%"}, {"measurement": "Activity", "setting": "Mus musculus [8]", "result": "Active"}, {"measurement": "Activity", "setting": "Mus musculus [9]", "result": "Active"}, {"measurement": "Activity", "setting": "Mus musculus [10]", "result": "Active"}, {"measurement": "Activity", "setting": "Mus musculus [11]", "result": "Active"}, {"measurement": "Activity", "setting": "Mus musculus [12]", "result": "Non-Toxic"}, {"measurement": "Activity", "setting": "Mus musculus [13]", "result": "Non-Toxic"}, {"measurement": "Activity", "setting": "Mus musculus [14]", "result": "Non-Toxic"}, {"measurement": "Activity", "setting": "Mus musculus [15]", "result": "Active"}, {"measurement": "Activity", "setting": "[16]", "result": 14.8, "unit": "mg/dL"}, {"measurement": "Activity", "setting": "[17]", "result": 190, "unit": "U/L"}]}
